{"data": "Measurements of several laboratories", "observed": "metabolic stability", "note": "Compare with care: the assays were run in different laboratories."}
{"system": "rat, liver microsomes", "conditions": "1 µM, pH 7.4", "half-life [min]": 1.5, "Structure (SMILES)": "CCc1cccc(CC)c1-n1c(C)c(C(=O)NC)cc(-c2nc(-c3ccc(Cl)cc3)cs2)c1=O"}
{"system": "rat, liver microsomes", "half-life [min]": 12, "Structure (SMILES)": "O=C(OC(C(F)(F)F)C(F)(F)F)N1CCc2ccccc2C1"}
{"system": "rat, liver microsomes", "conditions": "1 µM, pH 7.4", "half-life [min]": 17, "Structure (SMILES)": "O=[N+]([O-])c1ccc(CNc2nc(NCc3cccc(C(F)(F)F)c3)nc3[nH]cnc23)cc1"}
{"system": "rat, liver microsomes", "half-life [min]": 17, "Structure (SMILES)": "O=C(OC(C(F)(F)F)C(F)(F)F)N1Cc2ccc(OCCN3CCOCC3)cc2C1"}
{"system": "rat, liver S9", "conditions": "2 µM, pH 7.4", "half-life [min]": 6.54, "Structure (SMILES)": "O=c1ccc2ccc(O)cc2o1"}
{"system": "rat, liver microsomes", "conditions": "1 µM, pH 7.4", "half-life [min]": "> 30", "Structure (SMILES)": "CCc1cccc(CC)c1-n1c(C)c(C(=O)N2CCNCC2)cc(-c2nc(-c3ccc(Cl)cc3)cs2)c1=O"}
{"system": "rat, liver S9", "conditions": "2 µM, pH 7.4", "half-life [min]": 5.71, "Structure (SMILES)": "CCOc1c(O)cc(Br)c2c1CN1CCc3cc(OCC(F)F)c(O)cc3[C@@H]1C2"}
{"system": "rat, liver microsomes", "half-life [min]": "> 240", "Structure (SMILES)": "N#Cc1cc(NC(=O)[C@H]2c3ccccc3C(=O)N(CC(F)(F)F)[C@@H]2c2cccnc2)ccc1F"}
{"system": "rat, liver microsomes", "half-life [min]": 17, "Structure (SMILES)": "O=C(N[C@H](Cc1c[nH]c2ccccc12)C(=O)Nc1ccncc1)c1ccc(-c2cc(F)ccc2F)cc1F"}
{"system": "rat, liver microsomes", "half-life [min]": "> 60", "Structure (SMILES)": "CC(C)(C)C[C@@H]1N[C@@H](C(=O)N[C@H]2C[C@](C)(O)C2)[C@H](c2cccc(Cl)c2F)[C@]12C(=O)Nc1cc(Cl)ccc12"}
{"system": "male Sprague-Dawley rat, liver microsomes", "half-life [min]": 250, "Structure (SMILES)": "O=C(O)c1ccccc1-c1c2cc(Cl)c(=O)cc-2oc2cc(O)c(Cl)cc12"}
{"system": "rat, liver microsomes", "conditions": "5 µM", "half-life [min]": 16, "Structure (SMILES)": "CCCCN1C(=O)C(COC)NC(=O)C12CCN(Cc1ccc(Oc3ccccc3)cc1)CC2.Cl (stereo not drawn)"}
{"system": "rat, liver microsomes", "conditions": "10 µM, pH 7.4", "half-life [min]": "> 15", "Structure (SMILES)": "N#Cc1ccc(C[C@@H](NC(=O)Nc2ccc(F)cc2)C(=O)N2CCc3ccc(F)cc32)cc1"}
{"system": "rat, liver microsomes", "conditions": "1.5 µM", "half-life [min]": 0.87, "Structure (SMILES)": "Cc1ccc2c(c1)nc(CCc1cccc3cccnc13)n2-c1ccccc1"}
{"system": "rat, liver microsomes", "half-life [min]": 19, "Structure (SMILES)": "COc1ccc(CNC(=O)c2c(C)nc3cc(C)ccn23)cc1"}
